Assay outcomes deposited in PubChem by Johns Hopkins Ion Channel Center.
RGS4 act: RGS4 potentiators or activators, primary screen, cell-based, HEK293 M3R inducible RGS4, calcium flux. carbachol calcium flux Fluo4; hits give low values. B-score at 10 µM. hit rate 0.92% among 310,000. AID 463111, 2010;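 active = B-score of the integrated calcium signal more than 4 SD below the library mean, with starting fluorescence not abnormally high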;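 also: negative B-score means reduced calcium response which marks RGS4 activation or potentiation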
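System: HEK293 FlpIn-TREx cells, stable M3R, doxycycline-inducible RGS4. Timing: overnight RGS4 induction, 30 min dye load 37 °C, 20 min compound RT. Also added: carbachol, ECmax concentration. Measured by: Fluo4 fluorescence kinetic imaging of calcium. Evaluation: integrated calcium ratio converted to B score.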
MrgX1 PAM: positive allosteric modulators of MrgX1, primary screen, HEK293 cells, Fluo-4 calcium flux; FDSS; hits give high values; B-score at 10 µM; hit rate 0.63% among 310,000; AID 588675, 2011;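 active = plate-corrected calcium response at least 3 library SD above typical, normal starting fluorescence, not activating the receptor alone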;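 also: compound read alongside a low EC10 to EC30 dose of BAM8-22 agonist; peak minus trough fluorescence over baseline measured at the second addition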
Target sequence (Q96LB2 whole entry, looked up): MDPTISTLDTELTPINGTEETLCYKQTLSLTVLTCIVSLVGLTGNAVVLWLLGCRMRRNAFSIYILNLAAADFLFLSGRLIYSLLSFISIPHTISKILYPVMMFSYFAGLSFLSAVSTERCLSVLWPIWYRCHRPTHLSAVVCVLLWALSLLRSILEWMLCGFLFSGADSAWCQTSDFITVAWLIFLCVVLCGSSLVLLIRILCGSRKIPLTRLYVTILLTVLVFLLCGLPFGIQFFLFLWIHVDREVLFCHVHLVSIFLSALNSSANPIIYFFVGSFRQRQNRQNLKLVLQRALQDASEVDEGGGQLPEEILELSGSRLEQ
MrgX1 agonist: agonists of human MrgX1 receptor, primary screen, HEK293 cells, Fluo-4 calcium flux; Mas-related G-protein coupled receptor member X1 (Homo sapiens), Q96LB2; Fluo-4 calcium fluorescence, agonist mode; hits give high values; B-score at 10 µM; hit rate 0.44% among 310,000; AID 588627, 2011;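 active = calcium response B-score plate-corrected fluorescence ratio at least 3 library SD, with starting fluorescence B-score inside 5 SD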
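Material: MrgX1-expressing HEK293 cells / Dosing: compound as first of three additions / Incubation: overnight seeding, then 1 h dark dye loading / Signal: Fluo-4 NW calcium fluorescence / Evaluation: B-scored fluorescence response ratio / Benchmarks: positive and negative control wells on each plate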
RGS4 block: RGS4 inhibitors, primary screen, cell-based, HEK293 M3R inducible RGS4, calcium flux; Regulator of G-protein signaling 4 (Homo sapiens), P49798; B-score at 10 µM; AID 463165, 2010; Fluo-4 calcium flux; hits give high values; triggered by carbachol at its EC20; hit rate 0.45% among 310,000;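 active = B-score, a plate-corrected calcium signal, over three deviations above library mean, with baseline fluorescence within five deviations of library mean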;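 also: RGS4 expression induced by doxycycline in cells with stable M3 receptor; B-score is computed from the integrated fluorescence ratio over baseline after carbachol; higher B-score means a larger calcium signal and so more RGS4 inhibition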
Target sequence (P49798 whole entry, looked up): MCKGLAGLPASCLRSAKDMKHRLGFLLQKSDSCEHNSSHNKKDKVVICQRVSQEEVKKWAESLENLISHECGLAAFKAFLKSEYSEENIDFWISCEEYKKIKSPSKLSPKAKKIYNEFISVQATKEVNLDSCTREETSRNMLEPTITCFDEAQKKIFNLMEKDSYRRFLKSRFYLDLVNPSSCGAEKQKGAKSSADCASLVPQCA
MrgX1 antag: antagonists of human MrgX1 receptor, primary screen, HEK293 cells, Fluo-4 calcium flux. Mas-related G-protein coupled receptor member X1 (Homo sapiens), Q96LB2. BAM8-22 antagonism; hits give low values. B-score at 10 µM. hit rate 1.3% among 310,000;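 active = calcium-response B-score plate-corrected more than 3 library SD below zero, starting fluorescence within 5 deviations, no agonist response on first addition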;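 also: peak minus trough fluorescence over baseline after final BAM8-22 challenge near maximal dose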
MrgX1 antag conf: MrgX1 receptor antagonists, duplicate retest, confirmation, HEK293 cells, Fluo-4 calcium flux; shares compounds with MrgX1 antag; BAM8-22 calcium flux; hits give low values; remaining BAM8-22 calcium response % of control (hits give low values), % at 10 µM; hit rate 19% among 2,300;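 active = remaining agonist calcium response no higher than 100% minus 3 SD of agonist-only control wells, with starting fluorescence near control levels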;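 also: agonist BAM8-22 given at a near maximal EC90 to ECmax level; peak minus minimum fluorescence divided by baseline after agonist addition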
HEK293 Ca flux: nonspecific calcium signal in parental HEK293, confirmation, counter-screen for MrgX1 antagonist project, parental HEK293 cells, Fluo-4 calcium flux; fluorescence ratio F(max-min)/F0 at 10 µM; hit rate 2% among 4,000; Fluo-4 calcium fluorescence, FDSS; shares compounds with MrgX1 antag;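 active = duplicate-averaged calcium fluorescence ratio at least three times the standard deviation of buffer wells, a nonspecific response in parental cells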
HEK293 Ca counter: calcium response in parental HEK293 cells, primary screen, counter-screen for MrgX1 allosteric activator project, cell-based, Fluo-4 calcium flux, duplicate. shares compounds with MrgX1 antag. hit rate 0.4% among 4,000. Fluo-4 fluorescence ratio; hits give high values. fluorescence ratio F(max-min)/F0 at 10 µM;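 active = calcium fluorescence ratio, averaged over duplicates, at least 3 SD of the buffer-well ratio, meaning a nonspecific response in receptor-free cells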;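 also: untransfected parental HEK293 lacking MrgX1 used as counterscreen for MrgX1 allosteric activators; fluorescence change taken during the second addition on a kinetic imager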
HEK293 Ca cntr2: calcium response in parental HEK293 cells, primary screen, counter-screen for MrgX1 agonist project, cell-based, Fluo-4 calcium flux, duplicate, agonist mode | shares compounds with MrgX1 antag | Fluo-4 calcium fluorescence (FDSS); hits give high values | fluorescence ratio F(max-min)/F0 at 10 µM | hit rate 8.7% among 4,000 | AID 624115, 2012;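 active = calcium fluorescence ratio at least three times the spread of buffer wells, meaning a non-specific response in parental cells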
An asterisk follows results filed as active; i = inactive; . = not tested or not shown. An excerpt weighted towards active compounds, which were near 3.5% of everything screened.

SMILES | RGS4 act | MrgX1 PAM | MrgX1 agonist | RGS4 block | MrgX1 antag | MrgX1 antag conf | HEK293 Ca flux | HEK293 Ca counter | HEK293 Ca cntr2
CNS(=O)(=O)c1ccc(Cl)nc1 | i | i | i | i | i | . | . | . | .
COc1ccc(Cc2ccc(OC)c(N)c2)cc1N | i | i | i | i | -5.5* | i | i | i | i
O=C(CCl)Nc1cc(-c2ccccc2)nn1-c1ccccc1 | i | i | i | i | -5.3* | i | i | i | 57*
CC(C)(Oc1ccc(Cl)cc1)C(=O)OCC(=O)N1CCCC1 | i | i | i | i | -13* | i | i | i | i
COc1ccc(C(=O)NC2CC2)cc1OC1CCN(Cc2ccc(F)cc2F)CC1 | i | i | i | i | -5.6* | i | i | i | i
O=S(=O)(Cc1ccccc1)N1CCN(Cc2ccc3c(c2)OCO3)CC1 | i | i | i | i | i | . | . | . | .
C#CCOC(=O)Nc1cccn(Cc2c(Cl)cccc2Cl)c1=O | i | i | i | i | i | . | . | . | .
Cc1nc(Cc2nnc(SC(C)C(=O)Nc3cccc(C#N)c3)o2)cs1 (stereo not given) | i | i | i | i | -5.9* | i | i | i | i
Cc1cc(F)ccc1NC(=O)c1cc(S(=O)(=O)N2CCc3ccccc32)cn1C | i | i | i | i | -5.3* | i | i | i | i
COc1ccc(C(=O)NC2CCN(C(=S)Nc3ccc(C)cc3)CC2)cc1 | i | i | i | i | -4.7* | i | i | i | i
CSc1ccc(CNC(=O)C2CCC(=O)N(CCc3cccc(F)c3)C2)cc1 (stereo not given) | i | i | i | i | i | . | . | . | .
COc1ccc(NC(=O)Cc2coc3ccc4ccccc4c23)cc1S(=O)(=O)N1CCOCC1 | i | i | i | i | -6.7* | i | i | i | i
Cc1ccc(S(=O)(=O)N(C)c2ccccc2C(=O)NC2CCCC2)cc1 | i | i | i | i | i | . | . | . | .
COC(=O)c1cc2c(ccn2-c2ccc(F)cc2)n1Cc1ccc(C#N)cc1 | i | i | i | i | -4.7* | i | i | i | i
CCC(Sc1nc2ncccc2[nH]1)C(=O)NCCc1ccccc1 (stereo not given) | i | i | i | i | -8.7* | i | i | i | i
O=C(Nc1ccsn1)c1ccc(Cl)cc1Cl | i | i | i | i | i | . | . | . | .
CC1CCN(C(=O)CNC(=O)c2cccc(OC(F)F)c2)CC1 | i | i | i | i | i | . | . | . | .
O=C1COc2ccc(C(=O)c3ccccc3C(=O)NCc3ccccc3)cc2N1 | i | i | i | i | i | . | . | . | .
CC(NC(=O)C1CCCN1S(=O)(=O)c1cccc2cccnc12)c1ccccc1 (stereo not given) | i | i | i | i | i | . | . | . | .
COc1ccc(OC)c(-n2c(SCC(N)=O)nnc2-c2c[nH]c3ccccc23)c1 | i | i | i | i | -6.7* | i | i | i | i
CCOC(=O)COc1ccc2c(c1)C(=O)CC1(CCCCC1)O2 | i | i | i | i | -7.6* | i | i | i | i
